In article PMC8081235 (Biochemistry, 2020):
Residue numbers refer to the chain shown, from its start. Like-named read-outs stand apart in the source and are kept apart here. Blank lines part the entries; values can stand above or below the compound they belong to.

Legend:
[1] = biological target: T1, PLC-γ1 (D1165H) (Rattus norvegicus, UniProt P10686, D1165H); experiment: Pilot high-throughput screen of LOPAC1280 with XY-69 in liposomes; assay type: biochemical
T1 sequence (P10686 1-1290 D1165H): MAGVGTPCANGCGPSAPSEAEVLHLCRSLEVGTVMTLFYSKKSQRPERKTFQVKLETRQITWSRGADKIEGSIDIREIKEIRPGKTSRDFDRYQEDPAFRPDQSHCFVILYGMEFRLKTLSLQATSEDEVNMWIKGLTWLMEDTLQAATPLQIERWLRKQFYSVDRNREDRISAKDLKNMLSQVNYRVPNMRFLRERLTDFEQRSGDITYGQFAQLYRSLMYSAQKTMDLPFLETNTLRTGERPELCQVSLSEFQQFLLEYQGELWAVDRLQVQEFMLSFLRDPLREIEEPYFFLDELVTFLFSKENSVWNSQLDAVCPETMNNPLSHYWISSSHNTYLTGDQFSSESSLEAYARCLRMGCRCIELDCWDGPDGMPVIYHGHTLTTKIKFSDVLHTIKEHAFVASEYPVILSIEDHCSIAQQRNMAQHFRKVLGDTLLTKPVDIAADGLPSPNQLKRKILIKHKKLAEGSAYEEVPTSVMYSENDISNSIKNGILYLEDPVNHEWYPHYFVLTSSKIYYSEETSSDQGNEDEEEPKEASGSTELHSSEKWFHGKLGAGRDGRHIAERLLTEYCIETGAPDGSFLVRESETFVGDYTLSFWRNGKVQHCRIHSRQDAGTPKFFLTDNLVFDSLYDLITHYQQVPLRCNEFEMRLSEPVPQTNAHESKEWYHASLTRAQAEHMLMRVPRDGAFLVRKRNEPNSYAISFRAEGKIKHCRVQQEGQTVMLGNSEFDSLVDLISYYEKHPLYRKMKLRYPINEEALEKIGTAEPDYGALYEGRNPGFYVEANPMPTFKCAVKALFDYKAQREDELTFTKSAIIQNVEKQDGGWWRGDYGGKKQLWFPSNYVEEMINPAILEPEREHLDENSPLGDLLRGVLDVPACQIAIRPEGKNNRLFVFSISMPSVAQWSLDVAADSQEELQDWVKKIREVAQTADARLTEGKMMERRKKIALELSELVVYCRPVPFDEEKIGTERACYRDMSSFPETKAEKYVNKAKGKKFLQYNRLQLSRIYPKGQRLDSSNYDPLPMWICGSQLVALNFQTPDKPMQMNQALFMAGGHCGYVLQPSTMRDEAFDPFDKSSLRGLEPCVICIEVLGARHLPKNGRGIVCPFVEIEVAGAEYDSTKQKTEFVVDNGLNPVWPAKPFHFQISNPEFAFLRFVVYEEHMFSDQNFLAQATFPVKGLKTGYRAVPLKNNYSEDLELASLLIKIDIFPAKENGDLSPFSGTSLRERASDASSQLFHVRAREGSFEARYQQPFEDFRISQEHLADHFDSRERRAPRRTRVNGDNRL
Procedure, shortened: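 Screening was run in duplicate in 384-well format with test compounds at 10 μM. Purified PLC-γ1 (D1165H), 1 nM final, was preincubated 15 min at room temperature, then liposomes were added (final PE 220 μM, PIP₂ 20 μM, XY-69 0.5 μM). After 1 h the reaction was quenched with EGTA, pH 10.3, and read 30 min later (ex 485/em 520 nm). Full-inhibition controls were EGTA 10 mM and aurintricarboxylic acid 50 μM.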

[2] = stated without experiment or reference; cited from earlier work
[3] = system: PLCs; details: purified enzymes and intact cells; pan-inhibitors ref 24; cited from earlier work
[4] = Solubility; assay type: physicochemical
[5] = biological target: T1, PLC-γ1 (D1165H); experiment: IC50 measurement with XY-69 in liposomes; assay type: biochemical; details: for inhibition of PLC-γ1: statement in conclusions, relative to ATP
[6] = biological target: T2, wild-type PLC-γ1 (Rattus norvegicus, UniProt P10686); experiment: Isothermal titration calorimetry; assay type: binding; details: ITC, 25 °C
T2 sequence (P10686 2-1290): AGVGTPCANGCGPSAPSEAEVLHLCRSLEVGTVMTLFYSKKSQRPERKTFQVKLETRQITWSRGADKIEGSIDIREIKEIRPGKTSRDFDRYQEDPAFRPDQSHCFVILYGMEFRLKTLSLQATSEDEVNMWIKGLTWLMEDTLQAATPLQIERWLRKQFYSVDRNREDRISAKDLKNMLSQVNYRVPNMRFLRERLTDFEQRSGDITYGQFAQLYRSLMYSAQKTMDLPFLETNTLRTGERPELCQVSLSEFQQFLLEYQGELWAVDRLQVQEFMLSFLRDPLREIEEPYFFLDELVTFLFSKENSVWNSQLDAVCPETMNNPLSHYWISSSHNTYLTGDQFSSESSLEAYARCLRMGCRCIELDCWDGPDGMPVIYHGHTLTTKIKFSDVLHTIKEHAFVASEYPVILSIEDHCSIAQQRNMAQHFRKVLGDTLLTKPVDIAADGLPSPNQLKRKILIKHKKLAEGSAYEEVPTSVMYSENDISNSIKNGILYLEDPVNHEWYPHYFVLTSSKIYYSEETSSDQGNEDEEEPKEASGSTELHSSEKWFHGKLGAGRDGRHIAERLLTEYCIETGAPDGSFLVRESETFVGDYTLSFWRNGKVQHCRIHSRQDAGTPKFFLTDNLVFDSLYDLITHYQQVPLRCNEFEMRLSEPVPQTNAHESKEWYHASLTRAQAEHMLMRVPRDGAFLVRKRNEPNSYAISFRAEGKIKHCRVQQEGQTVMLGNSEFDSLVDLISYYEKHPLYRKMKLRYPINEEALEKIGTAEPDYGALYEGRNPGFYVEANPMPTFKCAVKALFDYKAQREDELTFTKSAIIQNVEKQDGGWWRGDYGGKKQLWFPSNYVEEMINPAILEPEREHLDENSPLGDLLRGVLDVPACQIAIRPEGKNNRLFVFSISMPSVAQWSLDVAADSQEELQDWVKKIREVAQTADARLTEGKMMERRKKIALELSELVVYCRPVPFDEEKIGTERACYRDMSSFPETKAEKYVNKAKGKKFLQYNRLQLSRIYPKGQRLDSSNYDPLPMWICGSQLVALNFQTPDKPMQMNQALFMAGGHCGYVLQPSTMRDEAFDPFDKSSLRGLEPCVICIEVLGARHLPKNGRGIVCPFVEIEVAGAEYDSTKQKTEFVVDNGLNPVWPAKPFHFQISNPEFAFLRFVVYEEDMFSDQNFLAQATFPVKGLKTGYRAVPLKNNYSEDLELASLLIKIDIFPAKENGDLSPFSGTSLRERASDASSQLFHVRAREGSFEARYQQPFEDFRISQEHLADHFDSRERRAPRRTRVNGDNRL

[7] = biological target: T3, wild-type PLC-γ1 (Rattus norvegicus, UniProt P10686)
T3 sequence (P10686 1-1290): T1 sequence (P10686 1-1290 D1165H) with H1165D

[8] = system: PLC-β4; details: high concentration (1 mM) ref 39; cited from earlier work
[9] = system: PLC-γ1; details: purified PLC ref 7; cited from earlier work
[10] = system: PLC-β2; details: purified PLC ref 7; cited from earlier work
[11] = system: PLC-δ1; details: purified PLC ref 7; cited from earlier work
[12] = XY-69 0.5 μM, PIP2 20 μM in liposomes

SMILES: O=C(O)C1=CC(=C(c2ccc(O)c(C(=O)O)c2)c2ccc(O)c(C(=O)O)c2)C=CC1=O [ATA, aurintricarboxylic acid]
inhibition by control in pilot screen ([1]; 50 μM): Full inhibition | cell permeability [2]: not cell permeable | direct inhibition of PLCs [3]: direct inhibitors

SMILES: O=C1Nc2cc(Br)ccc2/C1=C1/Nc2ccccc2/C1=N\O [Hit-1, 6-bromoindirubin-3′-oxime]
cell permeability [2]: cell permeable | solubility in aqueous buffer [4]: poor solubility

SMILES: Nc1ncnc2c1ncn2[C@@H]1O[C@H](COP(=O)(O)OP(=O)(O)OP(=O)(O)O)[C@@H](O)[C@H]1O [ATP, adenosine triphosphate]
Kd [6]: 2.6 µM | cell permeability [2]: not cell permeable | reduction of Vmax ([7]; 5 μM ATP present): 4.1 fold | change of KM ([7]; 1.5 and 5 μM ATP present): essentially unchanged | inhibition [8]: inhibit | IC50 [5]: 0.19 µM

SMILES: O=C(O)CN(CCOCCOCCN(CC(=O)O)CC(=O)O)CC(=O)O [EGTA]
inhibition by control in pilot screen ([1]; 10 mM, chelates Ca2+ cofactor): Full inhibition

SMILES: COc1ccc2c(c1)CC[C@@H]1[C@@H]2CC[C@]2(C)[C@@H](NCCCCCCN3C(=O)C=CC3=O)CC[C@@H]12 [Hit U73122]
flagged as inhibitor in pilot screen ([1]; LOPAC1280 at 10 μM): not flagged as an inhibitor | inhibition of phospholipase activity [9]: does not inhibit | inhibition of phospholipase activity [10]: does not inhibit | inhibition of phospholipase activity [11]: does not inhibit

Continued, values first:

inhibition of PLC-γ1 [5]: less or no inhibition
SMILES: Nc1ncnc2c1ncn2[C@@H]1O[C@H](COP(=O)(O)O)[C@@H](O)[C@H]1O [AMP]

IC50 [5, 12]: 4.3 µM | inhibition of PLC-γ1 [5]: less or no inhibition
SMILES: Nc1ncnc2c1ncn2[C@@H]1O[C@H](COP(=O)(O)OP(=O)(O)O)[C@@H](O)[C@H]1O [ADP]

IC50 [5, 12]: 12.7 µM
SMILES: Nc1nc2c(ncn2[C@@H]2O[C@H](COP(=O)(O)OP(=O)(O)OP(=O)(O)O)[C@@H](O)[C@H]2O)c(=O)[nH]1 [GTP]
